Shown are actives, neighbours in structure and some others; about 5.1% of the full set was active somewhere.
NF-kB neuron act: compounds increasing NF-kB expression in human neuronal cells; NF-kB reporter expression; stronger effect = higher value; fold change at 12.5 µM; 190,000 tested, 1.6% active; AID 1239; in the data active = fold change above about 3.3
STAT3 act: STAT3 signaling activation | U3A cells, IL-6 STAT3-luciferase reporter, luminescence; 100% = signal with IL-6 EC80 alone | activation (% of control), % at 5.6 µM | 190,000 tested, 0.91% active;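 active = activation above the screen-wide mean of compound activation plus 3 SD, cut at about 130% in these data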;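 also: 0% = background luminescence of wells with medium and substrate only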
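Test system: human U3A cells carrying STAT3-luciferase construct; control set: IL-6-only wells as 100% reference; timing: compound pre-incubation 1 h before IL-6, then 6 h stimulation at 37 °C; also added: IL-6 stimulus at 33 ng/mL final; evaluation: % activation versus median of IL-6-stimulated wells; detection: reporter luminescence signal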
STAT1 blocker: inhibitors of IFN-gamma induced STAT1 signaling | NIH 3T3 STAT1-luciferase reporter, luminescence | inhibition, % at 5.5 µM | 200,000 tested, 0.35% active;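 active = inhibition above a set limit, the mean inhibition across all tested compounds plus 3 SD, cut at about 34% in these data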;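 also: 0% = IFN-gamma with DMSO and 100% = IFN-gamma with 300 µM nifuroxazide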
STAT1 activator: increases IFN-gamma driven STAT1 reporter signal; NIH 3T3 STAT1-luciferase reporter, luminescence; 100% = IFN-gamma alone, no compound; activation (% of control), % at 5.5 µM; 200,000 tested, 2.6% active;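 active = activation above the screen-wide mean activation plus 3 SD, cut at about 130% in these data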;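 also: raw ratio to IFN-gamma control signal so 100% means no change and 0% no light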
STAT3 blocker: reduces IL-6 driven STAT3 reporter signal; U3A cells, IL-6 STAT3-luciferase reporter, luminescence; host cell line lacks STAT1; inhibition, % at 5.5 µM; 190,000 tested, 0.89% active;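 active = inhibition above the mean inhibition across all screened compounds plus 3 SD, cut at about 44% in these data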;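 also: 0% = DMSO only wells and 100% = 100 µM nifuroxazide control wells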
APP 5'UTR act: activates APP 5'UTR luciferase reporter. SH-SY5Y APP 5'UTR luciferase reporter, luminescence; zero percent = DMSO vehicle wells. activation, % at 2 µM. 190,000 tested, 1% active;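 active = activation above a set limit, based on mean plus 3 SD of controls, cut at about 140% in these data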
An asterisk follows results filed as active; nt = not tested or not shown; ! = a repeat was not active.

SMILES | NF-kB neuron act | STAT3 act | STAT1 blocker | STAT1 activator | STAT3 blocker | APP 5'UTR act
Nc1ccc(CCc2nc3ccccc3o2)cc1 | 3 | 89 | -42 | 138* | 16 | 163*
O=C(NCCc1ccccc1)c1ccc(-n2cnnn2)cc1 | 1.7 | 107 | -13 | 112 | -3 | 10
CC(=O)NCCN=C(C)c1sc2ccccc2c1O | 1.6 | 105 | -16 | 114 | -3 | 48
Clc1cccc(Cl)c1CSc1cc2c(nn1)-c1ccccc1CC2 | 1.3 | 95 | -11 | 110 | 7 | -4
COc1ccc(CC(=O)Nc2nnc(C(C)C)s2)cc1 | 1.4 | 100 | -4 | 102 | 5 | 16
CCN(CC)c1ccc(/C=N/NC(=O)c2ccc(Br)o2)cc1 | 4.3* | 107 | -42 | 138* | -7 | 96
O=c1c2ccccc2nnn1CSc1nc2ccccc2[nH]1 | 2.2 | 98 | -38 | 135* | -2 | 66
Nc1ccc(C#Cc2ccccc2)cc1 | 1.5 | 89 | -34 | 130* | 22 | 7
CCCC(=O)Nc1ccc2oc(-c3cncc(Br)c3)nc2c1 | 3.4* | 92 | -44 | 139* | 16 | 128
COc1cccc(-c2csc(NC(C)=O)n2)c1 | 3.1 | 94 | -41 | 137* | 11 | 62
NC(=O)c1sc2nc3c(c(-c4ccco4)c2c1N)CCC3 | 0.7 | 95 | -7 | 102 | 9 | -10
CCOc1ccc(Nc2oc(-c3ccc(Cl)cc3)nc2C#N)cc1 | 2.7 | 95 | -6 | 106 | 10 | 7
Cc1ccnc(N(C(=O)c2cccs2)C(=O)c2cccs2)c1 | 2.3 | 99 | -30 | 128 | 5 | 68
C/C(=N\O)c1ccc(N2C(=O)C3CC=C(Cl)CC3C2=O)cc1 (centres undefined) | 2.1 | 91 | -43 | 139* | 10 | 144*
COc1cccc(OCc2nc3ccccc3[nH]2)c1 | 3.4* | 92 | -29 | 126 | 18 | 131
Cc1cc(-c2ccc(Br)cc2)n[nH]1 | 1.5 | 83 | -40 | 137* | 27 | 25
Cc1ccc(C(=O)Nc2ccc(C(F)(F)F)n(C)c2=O)cc1 | 0.99 | 104 | -37 | 133* | -3 | 71
Cc1cccc2nc(CSc3nnc4ccccn34)cn12 | 2.7 | 107 | -40 | 137* | -8 | 94
Cc1ccc([N+](=O)[O-])cc1-c1ccc(/C=C(\C#N)c2[nH]nc(N)c2C#N)o1 | 1.4 | 111 | -45 | 140* | -13 | 42
COc1ccc(NC(=O)N2CCc3ccccc32)cc1 | 10* | 64 | -18 | 124 | 43 | 176*
O=C1Nc2ccccc2/C1=C/C(=O)c1cccs1 | 2.2 | 134* | 1 | 99 | -35 | -16
COc1c(O)cc2c(c1O)C(=O)CC(c1ccccc1)O2 (centres undefined) | 1.8 | nt | -12 | 110 | nt | 35
Cc1nn(CCOc2ccccc2)c(=O)n1-c1c(F)cccc1F | 2.4 | 111 | -45 | 140* | -7 | 62
CCOC(=O)c1sc2nc3c(cc2c1N)COC(C)(C)C3 | 5.9* | 102 | -39 | 136* | 2 | 117
COC(=O)c1ccc(/C=N/Nc2nc(N3CCCCC3)nc(N3CCCCC3)n2)cc1 | 1.3 | 96 | 1 | 98 | 16 | 9
SMILES | NF-kB neuron act | STAT3 act | STAT1 blocker | STAT1 activator | STAT3 blocker | APP 5'UTR act
O=C(OCC(=O)N1CCc2ccccc21)c1ccccc1 | 2.4 | 100 | -26 | 124 | 7 | -13
CC(=O)/C(C(=N)N1CCN(c2cccc(Cl)c2)CC1)=C(\C)O | 0.92 | 106 | -7 | 102 | -4 | 5
O=C(COC(=O)c1cc[n+]([O-])cc1)NCCc1ccc(Cl)cc1Cl | 0.93 | 107 | 2 | 97 | -7 | -19
CCn1c(C)cc(/C=C2\NC(=O)N(CC(=O)Nc3cccc(C)c3)C2=O)c1C | 1.1 | 117 | 4 | 95 | -9 | 2
CC1CN/C(=C\C(=O)c2ccccc2)C(=O)N1 (centres undefined) | 2.9 | 97 | -42 | 138* | 7 | 52
CN(C(=O)c1ccco1)c1nnc(C23CC4CC(CC(C4)C2)C3)s1 | 2.3 | 133* | -44 | 140* | -34 | 15

Source: PubChem BioAssay (several laboratories)
